# In ChEMBL document CHEMBL4002590, “Design and Synthesis of a Pan-Janus Kinase Inhibitor Clinical Candidate (PF-06263276) Suitable for Inhaled and Topical Delivery for the Treatment of Inflammatory Diseases of the Lungs and Skin” (J Med Chem, 2017):
# The source made the active and inactive calls. No cut-off for these calls is given here.
# Legend:
# [1] = Drug metabolism in human liver microsomes assessed as UGT-mediated compound glucuronidation per mg protein in presence of microsomal activator Brij58 and cofactor UDPGA; assay type: ADME
# Procedure, shortened: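 Human liver microsomes supplemented with the activator Brij58 and cofactor UDPGA, NADPH omitted, to measure phase II glucuronidation turnover.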
# Janus Kinase (JAK) [2] = target: T1, Janus Kinase (JAK) (Homo sapiens, UniProt P52333+P23458+O60674+P29597); assay: Inhibition of JAK in human PBMC assessed as reduction in human recombinant IL-2/mouse anti-human CD3 stimulated IFNgamma production preincubated for 1 hr followed by IL2/CD3 stimulation measured after 18 hrs by ELISA
# Procedure, shortened: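 Primary PBMCs stimulated with IL-2; inhibition of IFNγ release measured. IC50 values are geometric means of at least three determinations.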
# [3] = target: Non-receptor tyrosine-protein kinase TYK2 (Homo sapiens, UniProt P29597); assay: Inhibition of Tyk2 (unknown origin) using peptide substrate preincubated for 60 mins followed by substrate addition and measured after 60 mins by microfluidic assay
# Procedure, shortened: (§1)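 Caliper microfluidic assay of peptide-substrate phosphorylation by the relevant JAK enzyme, run at 1 mM ATP; IC50 values are geometric means of at least three determinations.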
# Liver = assay: Metabolic stability in human liver microsomes assessed per mg protein; assay type: ADME, microsome
# Procedure, shortened: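 Metabolic stability measured as turnover in human liver microsomes.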
# [4] = target: T2, Tyrosine-protein kinase JAK3 (Homo sapiens, UniProt P52333); assay: Inhibition of GST tagged human recombinant JAK3 catalytic domain expressed in baculovirus using peptide substrate preincubated for 60 mins followed by substrate addition and measured after 60 mins by microfluidic assay; procedure, shortened: as §1
# T2 sequence (P52333 whole entry): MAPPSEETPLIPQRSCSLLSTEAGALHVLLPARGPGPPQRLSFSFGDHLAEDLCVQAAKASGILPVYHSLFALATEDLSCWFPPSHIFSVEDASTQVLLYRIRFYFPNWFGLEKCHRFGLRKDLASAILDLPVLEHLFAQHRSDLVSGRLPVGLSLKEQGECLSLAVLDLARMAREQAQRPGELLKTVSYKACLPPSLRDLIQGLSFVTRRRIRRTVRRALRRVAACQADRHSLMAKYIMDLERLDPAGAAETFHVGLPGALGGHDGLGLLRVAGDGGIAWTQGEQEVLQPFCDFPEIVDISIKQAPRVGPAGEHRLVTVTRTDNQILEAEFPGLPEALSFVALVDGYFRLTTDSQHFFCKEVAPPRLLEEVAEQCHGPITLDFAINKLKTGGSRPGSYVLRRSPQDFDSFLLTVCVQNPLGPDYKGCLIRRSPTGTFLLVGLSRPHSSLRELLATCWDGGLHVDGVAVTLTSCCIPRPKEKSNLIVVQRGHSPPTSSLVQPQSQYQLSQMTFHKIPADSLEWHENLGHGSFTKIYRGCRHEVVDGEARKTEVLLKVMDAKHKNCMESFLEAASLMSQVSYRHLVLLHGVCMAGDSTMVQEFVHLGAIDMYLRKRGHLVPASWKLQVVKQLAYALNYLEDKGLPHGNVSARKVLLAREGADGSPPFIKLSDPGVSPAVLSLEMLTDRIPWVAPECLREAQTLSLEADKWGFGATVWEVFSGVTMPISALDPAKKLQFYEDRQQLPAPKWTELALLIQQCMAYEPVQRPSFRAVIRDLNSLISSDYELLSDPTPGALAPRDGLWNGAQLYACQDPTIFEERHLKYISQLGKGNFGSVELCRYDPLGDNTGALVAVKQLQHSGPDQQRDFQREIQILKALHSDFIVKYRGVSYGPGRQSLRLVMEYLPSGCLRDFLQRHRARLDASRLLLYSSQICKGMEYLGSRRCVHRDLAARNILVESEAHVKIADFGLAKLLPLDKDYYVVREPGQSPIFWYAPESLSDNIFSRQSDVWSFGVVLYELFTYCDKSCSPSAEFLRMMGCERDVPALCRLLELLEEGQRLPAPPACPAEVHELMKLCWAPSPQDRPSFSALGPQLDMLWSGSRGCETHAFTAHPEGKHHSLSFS
# [5] = target: Tyrosine-protein kinase JAK2 (Homo sapiens, UniProt O60674); assay: Inhibition of GST tagged human recombinant JAK2 catalytic domain expressed in baculovirus using peptide substrate preincubated for 60 mins followed by substrate addition and measured after 60 mins by microfluidic assay; procedure, shortened: as §1
# [6] = target: Tyrosine-protein kinase JAK1 (Homo sapiens, UniProt P23458); assay: Inhibition of GST tagged human recombinant JAK1 catalytic domain expressed in baculovirus using peptide substrate preincubated for 60 mins followed by substrate addition and measured after 60 mins by microfluidic assay
# [7] = Thermodynamic solubility of the compound in pH 7.4 water buffer using crystalline solid sample; assay type: physicochemical; conditions: read-out: Therm_solubility
# Procedure, shortened: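 Thermodynamic solubility measured from crystalline solid in water buffered at pH 7.4.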
# [8] = target: T3, Tyrosine-protein kinase JAK3 (Homo sapiens) (UniProt P52333); assay: Inhibition of GST tagged human recombinant JAK3 catalytic domain expressed in baculovirus assessed as time taken for inhibition to reverse by 50% by dilution recovery based microfluidic mobility shift assay
# T3 sequence (whole entry): T2 sequence (P52333 whole entry)
# Procedure, shortened: (§2)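 JAK3 inhibition kinetics measured by continuous dilution-recovery in a microfluidic mobility shift format; offset rate (min−1) converted to a recovery T1/2.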
# [9] = target: Mitogen-activated protein kinase kinase kinase kinase 4 (Homo sapiens) (UniProt O95819); assay: Inhibition of MAP4K4 (unknown origin) at 1 uM relative to control
# [10] = target: T3, Tyrosine-protein kinase JAK3 (Homo sapiens); assay: Inhibition of GST tagged human recombinant JAK3 catalytic domain expressed in baculovirus assessed as offset rate by dilution recovery based microfluidic mobility shift assay; procedure, shortened: as §2
# [11] = Aqueous solubility of the compound; assay type: physicochemical; conditions: buffer
# Janus Kinase (JAK) [12] = target: T1, Janus Kinase (JAK)
# Janus Kinase (JAK) [13] = target: T1, Janus Kinase (JAK); remark: listed apart in the source
# Homo sapiens [14] = organism: Homo sapiens; assay: Selectivity ratio of IC50 for GST tagged human recombinant JAK3 catalytic domain expressed in baculovirus to IC50 for GST tagged human recombinant JAK1 catalytic domain expressed in baculovirus
# Procedure, shortened: (§3)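 Both IC50s come from the same microfluidic mobility-shift (Caliper) assay with 1 mM ATP. The read-out is inhibition of phosphorylation of a peptide substrate by JAK1, JAK2 or JAK3. Each IC50 is a geometric mean of at least three determinations.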
# Homo sapiens [15] = organism: Homo sapiens; assay: Selectivity ratio of IC50 for GST tagged human recombinant JAK2 catalytic domain expressed in baculovirus to IC50 for GST tagged human recombinant JAK1 catalytic domain expressed in baculovirus; procedure, shortened: as §3
# Janus Kinase (JAK) [16] = target: T1, Janus Kinase (JAK); assay: Inhibition of JAK in human PBMC assessed as reduction in human recombinant IL-2/ mouse anti-human CD3 stimulated STAT5 phosphorylation at tyrosine residue preincubated for 1 hr followed by IL2/CD3 stimulation after 30 mins by immunofluorescence assay
# Janus Kinase (JAK) [17] = target: T1, Janus Kinase (JAK); assay: Inhibition of JAK in human PBMC assessed as reduction in human recombinant IL-2/ mouse anti-human CD3 stimulated STAT5 phosphorylation at tyrosine residue at 10-fold IC50 preincubated for 1 hr followed by compound washout and subsequent IL2/CD3 stimulation measured after 30 mins by immunofluorescence assay
# Procedure, shortened: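 PBMC wash-out format: cells exposed to compound for 1 h at 10-fold IC50, washed extensively, then pSTAT5 response to IL-2 stimulation followed over time to give a recovery T1/2.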
# Tyrosine-protein kinase JAK1, sequence (P23458 whole entry, the tested form may be a part): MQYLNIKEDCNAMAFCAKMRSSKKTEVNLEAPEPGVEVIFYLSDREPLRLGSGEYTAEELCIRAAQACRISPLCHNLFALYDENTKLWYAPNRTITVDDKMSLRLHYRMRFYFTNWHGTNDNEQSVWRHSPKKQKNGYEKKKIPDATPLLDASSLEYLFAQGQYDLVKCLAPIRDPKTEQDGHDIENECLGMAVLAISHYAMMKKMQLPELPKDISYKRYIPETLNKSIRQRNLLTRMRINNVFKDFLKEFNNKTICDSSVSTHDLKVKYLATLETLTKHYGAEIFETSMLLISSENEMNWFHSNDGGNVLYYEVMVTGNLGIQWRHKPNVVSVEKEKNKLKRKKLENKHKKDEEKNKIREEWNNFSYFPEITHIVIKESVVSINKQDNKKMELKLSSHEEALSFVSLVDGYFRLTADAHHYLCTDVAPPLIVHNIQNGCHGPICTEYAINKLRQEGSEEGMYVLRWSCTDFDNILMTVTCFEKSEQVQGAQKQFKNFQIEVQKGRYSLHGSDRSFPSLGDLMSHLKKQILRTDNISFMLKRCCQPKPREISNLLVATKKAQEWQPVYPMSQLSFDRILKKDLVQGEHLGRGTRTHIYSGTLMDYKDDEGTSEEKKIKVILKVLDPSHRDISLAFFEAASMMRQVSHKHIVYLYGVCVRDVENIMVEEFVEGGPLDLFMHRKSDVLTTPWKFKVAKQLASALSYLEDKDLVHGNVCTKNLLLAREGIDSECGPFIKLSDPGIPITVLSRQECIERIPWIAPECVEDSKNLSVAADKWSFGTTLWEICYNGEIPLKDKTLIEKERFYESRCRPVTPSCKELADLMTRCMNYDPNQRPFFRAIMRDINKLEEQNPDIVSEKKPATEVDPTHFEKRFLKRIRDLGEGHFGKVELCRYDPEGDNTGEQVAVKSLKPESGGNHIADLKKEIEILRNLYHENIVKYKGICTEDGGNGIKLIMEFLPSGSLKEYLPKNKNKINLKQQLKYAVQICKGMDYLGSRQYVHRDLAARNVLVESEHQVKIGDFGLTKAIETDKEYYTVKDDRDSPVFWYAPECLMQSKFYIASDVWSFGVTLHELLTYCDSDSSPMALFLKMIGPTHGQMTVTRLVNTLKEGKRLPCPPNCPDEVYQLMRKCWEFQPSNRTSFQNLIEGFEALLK
# Tyrosine-protein kinase JAK2, sequence (O60674 whole entry, the tested form may be a part): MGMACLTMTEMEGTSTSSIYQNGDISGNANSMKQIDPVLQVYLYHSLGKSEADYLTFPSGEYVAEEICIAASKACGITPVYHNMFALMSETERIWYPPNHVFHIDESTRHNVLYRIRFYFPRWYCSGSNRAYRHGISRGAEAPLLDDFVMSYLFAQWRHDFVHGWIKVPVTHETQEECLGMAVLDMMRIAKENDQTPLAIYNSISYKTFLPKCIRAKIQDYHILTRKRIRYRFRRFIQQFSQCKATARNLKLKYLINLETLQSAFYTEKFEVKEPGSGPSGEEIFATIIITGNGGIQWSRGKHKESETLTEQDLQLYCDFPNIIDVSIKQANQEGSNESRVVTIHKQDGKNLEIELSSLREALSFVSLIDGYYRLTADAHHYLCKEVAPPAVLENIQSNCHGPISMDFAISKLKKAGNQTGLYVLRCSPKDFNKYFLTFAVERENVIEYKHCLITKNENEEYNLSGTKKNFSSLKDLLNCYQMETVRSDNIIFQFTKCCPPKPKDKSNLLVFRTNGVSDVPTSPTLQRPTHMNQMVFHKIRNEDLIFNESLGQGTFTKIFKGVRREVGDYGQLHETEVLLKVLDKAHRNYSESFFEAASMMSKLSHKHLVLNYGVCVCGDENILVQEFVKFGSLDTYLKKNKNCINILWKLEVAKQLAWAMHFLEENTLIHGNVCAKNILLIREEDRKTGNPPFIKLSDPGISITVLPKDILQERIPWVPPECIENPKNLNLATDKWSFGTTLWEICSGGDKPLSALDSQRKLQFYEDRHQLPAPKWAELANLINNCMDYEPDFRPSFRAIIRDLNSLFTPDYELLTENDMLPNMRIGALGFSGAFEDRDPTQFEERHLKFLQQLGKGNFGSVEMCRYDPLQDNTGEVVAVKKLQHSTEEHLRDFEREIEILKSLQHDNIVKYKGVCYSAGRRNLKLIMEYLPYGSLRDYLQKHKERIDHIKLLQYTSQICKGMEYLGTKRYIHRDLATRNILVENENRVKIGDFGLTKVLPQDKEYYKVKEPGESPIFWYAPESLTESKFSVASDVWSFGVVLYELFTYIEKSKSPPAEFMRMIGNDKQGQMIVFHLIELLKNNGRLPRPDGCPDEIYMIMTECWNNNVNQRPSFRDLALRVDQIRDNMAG
# T1 sequence (O60674 whole entry, looked up, one chain of several): as the sequence (O60674 whole entry, the tested form may be a part) above
# T1 sequence (P23458 whole entry, looked up, one chain of several): as the sequence (P23458 whole entry, the tested form may be a part) above
# T1 sequence (P29597 whole entry, looked up, one chain of several): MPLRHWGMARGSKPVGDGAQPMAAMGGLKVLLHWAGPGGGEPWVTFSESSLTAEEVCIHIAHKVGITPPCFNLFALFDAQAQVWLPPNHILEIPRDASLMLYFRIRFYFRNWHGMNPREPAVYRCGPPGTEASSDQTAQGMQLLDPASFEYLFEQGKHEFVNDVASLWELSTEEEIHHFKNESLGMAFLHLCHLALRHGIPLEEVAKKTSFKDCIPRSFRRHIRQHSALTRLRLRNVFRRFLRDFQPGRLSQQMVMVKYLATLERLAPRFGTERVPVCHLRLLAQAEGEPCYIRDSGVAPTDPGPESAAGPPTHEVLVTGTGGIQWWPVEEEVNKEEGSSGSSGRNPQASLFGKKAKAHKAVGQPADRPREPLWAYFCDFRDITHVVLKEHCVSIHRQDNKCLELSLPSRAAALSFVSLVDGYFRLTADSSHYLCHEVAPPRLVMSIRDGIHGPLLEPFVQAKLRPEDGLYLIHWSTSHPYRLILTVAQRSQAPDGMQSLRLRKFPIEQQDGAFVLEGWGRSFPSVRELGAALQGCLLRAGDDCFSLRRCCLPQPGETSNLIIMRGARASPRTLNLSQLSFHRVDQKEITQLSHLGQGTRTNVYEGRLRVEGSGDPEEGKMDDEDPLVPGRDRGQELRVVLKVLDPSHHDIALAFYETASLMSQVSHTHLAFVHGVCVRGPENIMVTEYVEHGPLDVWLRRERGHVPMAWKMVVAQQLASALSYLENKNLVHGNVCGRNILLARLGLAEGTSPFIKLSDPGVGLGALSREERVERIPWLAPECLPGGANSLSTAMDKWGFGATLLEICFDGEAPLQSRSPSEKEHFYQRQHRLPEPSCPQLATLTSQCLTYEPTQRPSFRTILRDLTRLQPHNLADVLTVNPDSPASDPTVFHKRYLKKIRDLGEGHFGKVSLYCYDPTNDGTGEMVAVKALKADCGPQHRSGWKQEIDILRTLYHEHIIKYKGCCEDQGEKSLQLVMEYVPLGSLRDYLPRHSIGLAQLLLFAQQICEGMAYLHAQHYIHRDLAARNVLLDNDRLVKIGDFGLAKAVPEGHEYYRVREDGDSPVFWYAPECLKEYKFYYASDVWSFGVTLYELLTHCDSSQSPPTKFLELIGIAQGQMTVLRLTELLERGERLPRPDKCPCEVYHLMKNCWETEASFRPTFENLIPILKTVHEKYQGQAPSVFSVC
# Non-receptor tyrosine-protein kinase TYK2, sequence (P29597 whole entry): as the sequence (P29597 whole entry, looked up, one chain of several) above
# Mitogen-activated protein kinase kinase kinase kinase 4 (Homo sapiens), sequence (O95819 2-1239 limits assumed): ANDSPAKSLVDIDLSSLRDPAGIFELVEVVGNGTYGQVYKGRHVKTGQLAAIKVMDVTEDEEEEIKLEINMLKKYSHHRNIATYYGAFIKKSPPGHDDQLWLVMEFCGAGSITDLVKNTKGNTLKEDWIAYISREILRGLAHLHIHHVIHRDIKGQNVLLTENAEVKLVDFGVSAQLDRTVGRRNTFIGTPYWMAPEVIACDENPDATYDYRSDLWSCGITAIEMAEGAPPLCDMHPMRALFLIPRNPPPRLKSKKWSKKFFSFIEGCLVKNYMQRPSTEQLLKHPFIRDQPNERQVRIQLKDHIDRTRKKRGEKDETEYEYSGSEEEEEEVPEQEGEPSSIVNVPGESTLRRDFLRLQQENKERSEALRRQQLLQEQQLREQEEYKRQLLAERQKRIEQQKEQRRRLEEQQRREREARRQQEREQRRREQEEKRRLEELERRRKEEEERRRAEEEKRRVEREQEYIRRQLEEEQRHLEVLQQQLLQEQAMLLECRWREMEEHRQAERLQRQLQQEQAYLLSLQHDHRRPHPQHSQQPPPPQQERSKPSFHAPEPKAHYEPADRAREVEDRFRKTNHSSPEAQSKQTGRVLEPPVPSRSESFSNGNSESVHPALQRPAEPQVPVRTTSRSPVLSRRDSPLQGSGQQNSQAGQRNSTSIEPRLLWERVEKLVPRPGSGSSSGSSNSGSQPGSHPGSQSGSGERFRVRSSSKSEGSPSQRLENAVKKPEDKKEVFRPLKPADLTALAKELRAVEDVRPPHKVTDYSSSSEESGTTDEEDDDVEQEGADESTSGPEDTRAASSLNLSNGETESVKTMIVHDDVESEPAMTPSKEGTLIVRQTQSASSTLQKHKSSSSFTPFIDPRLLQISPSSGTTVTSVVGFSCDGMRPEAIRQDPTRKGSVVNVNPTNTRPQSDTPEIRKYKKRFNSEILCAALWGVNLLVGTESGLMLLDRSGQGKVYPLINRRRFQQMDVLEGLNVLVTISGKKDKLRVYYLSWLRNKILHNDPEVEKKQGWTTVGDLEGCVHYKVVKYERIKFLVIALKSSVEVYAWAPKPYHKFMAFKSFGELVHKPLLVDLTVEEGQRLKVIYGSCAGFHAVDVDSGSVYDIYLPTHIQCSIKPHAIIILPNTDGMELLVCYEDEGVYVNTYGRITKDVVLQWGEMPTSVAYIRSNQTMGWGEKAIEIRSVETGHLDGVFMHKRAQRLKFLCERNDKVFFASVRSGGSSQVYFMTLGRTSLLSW
Compound,Drug metabolism [1],IC50 (Janus Kinase (JAK) [2]),IC50 [3],Stability (Liver),IC50 [4],IC50 [5],IC50 [6],solubility thermodynamic [7],T1/2 [8],inhibition [9],K [10],solubility [11],T1/2 (Janus Kinase (JAK) [12]),TDI (Janus Kinase (JAK) [13]),Ratio IC50 (Homo sapiens [14]),Ratio IC50 (Homo sapiens [15]),IC50 (Janus Kinase (JAK) [16]),inhibition (Janus Kinase (JAK) [17])
CCc1cc(O)ccc1-c1ccc2c(-c3nc4c([nH]3)CCN(C(=O)c3cnc(N5CCCCC5)cn3)C4)n[nH]c2c1,17 µL/min,,,,,,,,,,,,,,,,,
CCc1c(-c2ccc3c(-c4nc5ccccc5[nH]4)n[nH]c3c2)ccc(O)c1F,46 µL/min,204.8 nM,,,,,,,,,,,,,,,,
CCc1cc(O)ccc1-c1ccc2c(-c3nc4c([nH]3)CN(C(C)=O)CC4)n[nH]c2c1,5.5 µL/min,4.5 nM,22.7 nM,42 µL/min,7.1 nM,3.3 nM,0.5 nM,10 to 20 µM,,,,,,,,,,
CCc1cc(O)c(F)cc1-c1ccc2c(-c3nc4c([nH]3)CCN(C(=O)c3ccc(F)cc3)C4)n[nH]c2c1,37 µL/min,35 nM,0.8 nM,48 µL/min,1.7 nM,0.3 nM,< 0.1 nM,,,,,,,,,,,
CCc1cc(O)ccc1-c1ccc2c(-c3nc4ccccc4[nH]3)n[nH]c2c1,49 µL/min,10.5 nM,9.1 nM,35 µL/min,8.3 nM,2.2 nM,0.4 nM,,1.9 h,> 85%,0.006 min⁻¹,Insoluble,6.5 h,Active,,,,
CCc1cc(O)ccc1-c1ccc2c(C(=O)NC)n[nH]c2c1,,9.1 nM,796 nM,,125 nM,40.9 nM,7.5 nM,14 µM,,,,,,,,,,
CCc1cc(O)c(F)cc1-c1ccc2c(-c3nc4c([nH]3)CN(Cc3ccccc3)CC4)n[nH]c2c1,> 360 µL/min,30.4 nM,57.5 nM,75 µL/min,31 nM,15.9 nM,1.8 nM,,,,,,,,,,,
Oc1cccc(-c2ccc3c(-c4nc5ccccc5[nH]4)n[nH]c3c2)c1,,572.7 nM,291 nM,,493 nM,101 nM,68.6 nM,,,,,,,,,,,
CC(C)c1cc(O)ccc1-c1ccc2c(-c3nc4ccccc4[nH]3)n[nH]c2c1,,250.3 nM,392 nM,,293 nM,79.6 nM,26.8 nM,,,,,,,,,,,
CCc1cc(O)ccc1-c1ccc2c(C(N)=O)n[nH]c2c1,,19.1 nM,54.5 nM,,4.3 nM,4.2 nM,1.7 nM,15 µM,,,,,,,,,,
CCc1cc(O)ccc1-c1ccc2c(C(=O)N(C)C)n[nH]c2c1,,> 10000 nM,> 10000 nM,,> 10000 nM,> 10000 nM,2760 nM,,,,,,,,,,,
CCc1cc(O)ccc1-c1ccc2c(C(=O)Nc3ccc(C)nc3)n[nH]c2c1,,277.8 nM,816 nM,,418 nM,58.8 nM,60 nM,0.5 µM,,,,,4.5 h,,,,,
C[C@@H]1CCN(C(=O)CC#N)C[C@@H]1N(C)c1ncnc2[nH]ccc12,,,,,,,,,,,,,,,3,5,,
CCc1cc(O)ccc1-c1ccc2c(-c3ncc[nH]3)n[nH]c2c1,,10.4 nM,4.6 nM,,0.8 nM,0.8 nM,0.9 nM,4.1 µM,,,,,,,,,,
CCc1cc(O)ccc1-c1ccc2c(-c3nc4c([nH]3)CN(C)CC4)n[nH]c2c1,< 1.9 µL/min,18.6 nM,20.1 nM,56 µL/min,2.9 nM,6.4 nM,2.1 nM,10 to 20 µM,,,,,,,,,,
C[C@@H]1CCN(C(=O)N2CC[C@@H](S(=O)(=O)c3cccc(O)c3)C2)C[C@@H]1N(C)c1ncnc2[nH]ccc12,> 200 µL/min,,959 nM,131 µL/min,34.1 nM,21.2 nM,2.3 nM,20 µg/mL,0.467 h,,0.024 min⁻¹,,,,,,343 nM,inactive
C[C@@H]1CCN(C(=O)N2CCCC2)C[C@@H]1N(C)c1ncnc2[nH]ccc12,< 3.5 µL/min,,1630 nM,82 µL/min,139 nM,124 nM,37.5 nM,,,,,,,,,,27 nM,inactive
CCc1cc(O)ccc1-c1ccc2c(-c3nc4c([nH]3)CN(S(C)(=O)=O)CC4)n[nH]c2c1,7.3 µL/min,39.1 nM,25.1 nM,18 µL/min,1.3 nM,5.6 nM,1.3 nM,,,,,,,,,,,
CCCc1cc(O)ccc1-c1ccc2c(-c3nc4ccccc4[nH]3)n[nH]c2c1,,75.4 nM,437 nM,,166 nM,17.3 nM,9.7 nM,,,,,,,,,,,
CCc1cc(O)c(F)cc1-c1ccc2c(-c3nc4ccccc4[nH]3)n[nH]c2c1,> 360 µL/min,47.9 nM,15.3 nM,,16.7 nM,7.9 nM,0.8 nM,,,,,,3.5 h,,,,,
